In ChEMBL document CHEMBL1124520, “New kelatorphan-related inhibitors of enkephalin metabolism: improved antinociceptive properties” (J Med Chem, 1989):

Tests used:
Neprilysin = target: T1, Neprilysin (Oryctolagus cuniculus, UniProt P08049); assay: Inhibition of neutral endopeptidase activity in rabbit kidney with 20 nM [3H]D-Ala2-Leu-enkephalin as substrate
T1 sequence (P08049 whole entry): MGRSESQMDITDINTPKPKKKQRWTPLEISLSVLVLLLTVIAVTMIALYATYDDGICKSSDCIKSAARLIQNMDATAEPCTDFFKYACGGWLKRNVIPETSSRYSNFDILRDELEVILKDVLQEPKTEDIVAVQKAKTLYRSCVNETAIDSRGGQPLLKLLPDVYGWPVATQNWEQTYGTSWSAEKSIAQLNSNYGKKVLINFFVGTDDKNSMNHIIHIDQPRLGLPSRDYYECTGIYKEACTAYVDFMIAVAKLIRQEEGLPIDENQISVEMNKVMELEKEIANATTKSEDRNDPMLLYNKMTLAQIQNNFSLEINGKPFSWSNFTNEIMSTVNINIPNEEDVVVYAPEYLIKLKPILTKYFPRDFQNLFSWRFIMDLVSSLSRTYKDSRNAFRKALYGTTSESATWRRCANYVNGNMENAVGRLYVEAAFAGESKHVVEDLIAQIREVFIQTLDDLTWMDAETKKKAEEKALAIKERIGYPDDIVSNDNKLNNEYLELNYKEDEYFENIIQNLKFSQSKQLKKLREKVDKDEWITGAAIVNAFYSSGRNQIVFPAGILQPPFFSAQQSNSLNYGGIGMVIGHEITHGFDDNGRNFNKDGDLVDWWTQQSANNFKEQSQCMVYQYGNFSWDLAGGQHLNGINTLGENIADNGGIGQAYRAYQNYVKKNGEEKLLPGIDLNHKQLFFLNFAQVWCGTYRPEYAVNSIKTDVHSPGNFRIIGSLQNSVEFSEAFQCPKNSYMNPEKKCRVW
Summary of the method: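 NEP purified to homogeneity from rabbit kidney, 1 pmol/100 μL final, preincubated 15 min at 25 °C in 50 mM Tris-HCl with or without inhibitor. [3H]-D-Ala2-Leu-enkephalin (Km 30 μM) added at 20 nM final. Reaction stopped at 30 min with 0.5 M HCl; products separated on polystyrene beads. IC50 from log-probit of five concentrations, mean ± SEM of three experiments.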

[1] = Inhibition of dipeptidyl amino peptidase activity in rat brain with 10 nM [3H]Leu-enkephalin as substrate; assay type: tissue-based
Summary of the method: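 Membrane-bound dipeptidylaminopeptidase purified from rat brain. Preincubated 15 min at 25 °C in 50 mM Tris-HCl with or without inhibitor. […] IC50 by log-probit over five inhibitor concentrations; mean ± SEM, three independent experiments.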

Aminopeptidase N = target: T2, Aminopeptidase N (Sus scrofa, UniProt P15145); assay: Inhibition of Aminopeptidase N activity in pig kidney with 10 nM [3H]Leu-enkephalin as substrate; assay type: tissue-based
T2 sequence (P15145 whole entry): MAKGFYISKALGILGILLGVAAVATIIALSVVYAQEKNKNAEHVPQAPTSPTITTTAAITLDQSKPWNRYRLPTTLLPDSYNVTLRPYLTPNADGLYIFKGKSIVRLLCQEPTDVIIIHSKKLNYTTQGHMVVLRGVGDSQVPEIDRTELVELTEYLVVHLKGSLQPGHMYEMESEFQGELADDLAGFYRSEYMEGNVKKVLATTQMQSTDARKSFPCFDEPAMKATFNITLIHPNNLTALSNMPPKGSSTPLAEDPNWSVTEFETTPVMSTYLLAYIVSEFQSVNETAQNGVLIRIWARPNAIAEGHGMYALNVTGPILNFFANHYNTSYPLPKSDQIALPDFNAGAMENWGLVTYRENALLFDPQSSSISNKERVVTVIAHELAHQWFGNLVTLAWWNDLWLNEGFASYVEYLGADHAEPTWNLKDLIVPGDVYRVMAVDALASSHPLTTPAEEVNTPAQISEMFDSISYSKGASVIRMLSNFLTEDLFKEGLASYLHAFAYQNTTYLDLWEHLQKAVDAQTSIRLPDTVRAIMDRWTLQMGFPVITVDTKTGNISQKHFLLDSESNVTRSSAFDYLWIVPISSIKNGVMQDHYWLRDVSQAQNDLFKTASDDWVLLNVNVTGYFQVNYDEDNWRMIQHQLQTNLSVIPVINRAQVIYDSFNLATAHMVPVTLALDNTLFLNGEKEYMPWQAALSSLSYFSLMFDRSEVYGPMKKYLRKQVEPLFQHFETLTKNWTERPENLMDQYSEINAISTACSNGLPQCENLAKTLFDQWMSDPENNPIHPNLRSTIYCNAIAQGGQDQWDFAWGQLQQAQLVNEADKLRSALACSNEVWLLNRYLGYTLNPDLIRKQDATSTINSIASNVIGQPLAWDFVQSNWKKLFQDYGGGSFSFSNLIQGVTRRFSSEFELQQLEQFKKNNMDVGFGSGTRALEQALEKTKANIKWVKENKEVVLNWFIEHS
Summary of the method: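 Commercial aminopeptidase N, used unpurified. Enzyme preincubated 15 min at 25 °C with or without rising inhibitor concentrations in 50 mM Tris-HCl. [3H]Leu-enkephalin (Km 50 μM) added to 10 nM final. Stopped after 30 min with HCl; tritiated metabolites separated on polystyrene beads. IC50 from log-probit of five concentrations, mean ± SEM of three independent experiments.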

Mus musculus = assay: Analgesic effect when injected intracerebroventricularly at 50 (microg); assay type: functional
Summary of the method: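 Male Swiss mice (23–25 g), icv dose of 50 μg in 10 μL saline, n = 10 per group. Hot plate at 55 ± 0.5 °C; jump latency read 15 min after injection, cutoff 240 s. Compared with vehicle controls by ANOVA and Bonferroni test. % analgesia = (experimental − control latency)/(240 s − control latency).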

SMILES | IC50 (Neprilysin) | IC50 [1] | IC50 (Aminopeptidase N) | Analgesia (Mus musculus) | Latency time (Mus musculus)
O=C(O)C[C@H](Cc1ccccc1)NC(=O)[C@@H](CC(=O)NO)Cc1ccccc1 (racemic) | 3 nM | 0.46 nM | 22.5 nM | 68.2% | 193.7 s
O=C(CC(Cc1ccccc1)C(=O)NC(Cc1ccccc1)C(=O)O)NO (configuration not stated) |  |  | 130 nM |  | 
O=C(O)C[C@H](Cc1ccccc1)NC(=O)[C@H](CC(=O)NO)Cc1ccccc1 | 7.6 nM | 28.5 nM | 1430 nM |  | 
CN(C(=O)C(CC(=O)NO)Cc1ccccc1)C(Cc1ccccc1)C(=O)O (configuration not stated) | 150 nM | 2.3 nM | 120 nM |  | 
O=C(O)C[C@H](NC(=O)[C@H](CC(=O)NO)Cc1ccccc1)c1ccccc1 | 3 nM | 7.2 nM | 400 nM |  | 
C[C@H](NC(=O)[C@@H](CC(=O)NO)Cc1ccccc1)C(=O)O [KELATORPHAN] |  |  |  | 50% | 167.2 s
O=C(O)C[C@H](NC(=O)[C@@H](CC(=O)NO)Cc1ccccc1)c1ccccc1 (racemic) | 2.9 nM | 2.6 nM | 32.5 nM | 62.1% | 184.8 s
O=C(CC(Cc1ccccc1)C(=O)NCC(Cc1ccccc1)C(=O)O)NO (configuration not stated) | 1.8 nM | 2.5 nM | 71.5 nM | 39.4% | 151.8 s

Continued, in another order:

IC50 (Neprilysin) | IC50 [1] | IC50 (Aminopeptidase N) | SMILES | Analgesia (Mus musculus) | Latency time (Mus musculus)
13 nM | 17.5 nM |  | CC(NC(=O)C(CC(=O)NO)Cc1ccccc1)C(C)C(=O)O (stereo in doubt; 11B) |  | 
2.3 nM | 23 nM | 360 nM | CC(CNC(=O)C(CC(=O)NO)Cc1ccccc1)C(=O)O (configuration not stated) | 46.6% | 162.3 s
51.5 nM | 250 nM | 500 nM | O=C(O)CCCCNC(=O)C(CC(=O)NO)Cc1ccccc1 (configuration not stated) |  | 
1.7 nM | 0.9 nM | 350 nM | CC(CC(=O)O)NC(=O)C(CC(=O)NO)Cc1ccccc1 (stereo in doubt; C) |  | 
27.5 nM | 150 nM | 1500 nM | O=C(O)CCCNC(=O)C(CC(=O)NO)Cc1ccccc1 (configuration not stated) |  | 
2.4 nM | 36 nM | 670 nM | O=C(O)CCNC(=O)C(CC(=O)NO)Cc1ccccc1 (configuration not stated) | 21.5% | 125.3 s
2 nM | 10 nM | 445 nM | CC(CC(=O)O)NC(=O)C(CC(=O)NO)Cc1ccccc1 (stereo in doubt; 6) | 20.5% | 124 s
26.5 nM | 10.5 nM |  | CC(NC(=O)C(CC(=O)NO)Cc1ccccc1)C(C)C(=O)O (stereo in doubt; 11A) |  | 
 | 21 nM | 2000 nM | O=C(O)CNC(=O)C(CC(=O)NO)Cc1ccccc1 (configuration not stated) |  | 
